From PubChem BioAssay
An excerpt weighted towards active compounds, which were near 3% of everything screened.
HTR1A agonist – agonists of human 5-HT1a serotonin receptor; 65,000 compounds, 0.56% hits; activation, % at 10 µM; P08908; CHO 5-HT1a Ga15 NFAT-bla reporter, FRET ratio; 0% basal, 100% maximal reference agonist;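 active = activation above the screen-wide mean activation plus 3 SD, cut at about 19% in these data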;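 note: 0% = DMSO wells and 100% = 5-CT at EC100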
Target sequence (P08908 whole entry, looked up): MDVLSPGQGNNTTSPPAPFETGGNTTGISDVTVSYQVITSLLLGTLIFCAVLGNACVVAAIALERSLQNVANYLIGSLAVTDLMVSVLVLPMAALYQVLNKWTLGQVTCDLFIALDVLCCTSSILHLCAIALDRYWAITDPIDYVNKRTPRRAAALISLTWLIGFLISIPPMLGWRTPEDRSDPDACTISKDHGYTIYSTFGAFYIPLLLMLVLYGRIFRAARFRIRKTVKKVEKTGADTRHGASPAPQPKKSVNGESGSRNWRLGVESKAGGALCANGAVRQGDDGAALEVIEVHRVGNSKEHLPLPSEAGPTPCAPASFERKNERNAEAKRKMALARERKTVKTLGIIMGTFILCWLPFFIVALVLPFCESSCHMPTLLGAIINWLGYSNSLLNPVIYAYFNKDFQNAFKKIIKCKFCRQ
5HT1E ag – agonists of human 5-HT1E serotonin receptor | CHO 5-HT1E Ga15 NFAT-bla reporter, FRET; 0% DMSO wells, 100% control agonist wells | 65,000 compounds, 0.69% hits | P28566 | activation, % at 6 µM;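 active = activation above a set limit, the screen-wide mean activation plus 3 SD, cut at about 8.5% in these data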;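 note: 100% = positive control agonist at 1 µM giving full maximal response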
S1P3 agonist – S1P3 (human) receptor agonism; S1P3 NFAT-BLA reporter cells, FRET ratio; relative to 1 µM S1P, basal subtracted; activation, % at 4.5 µM; 60,000 compounds, 0.1% hits;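 active = activation above the screen-wide mean plus 3 SD, cut at about 4.5% in these data, passing the limit was not always enough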
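Benchmarks: high control 1 µM S1P / System: stable CHO line with human S1P3, Gα16, NFAT-BLA reporter / Dosing: single compound concentration, 4.5 µM final / Timing: 4 h compound at 37 °C, 2 h substrate at RT / Measured by: FRET β-lactamase substrate fluorescence, excitation 405 nm, 460/535 nm emission ratio, background-subtracted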
S1P1 ag-PAM – S1P1 (human) agonism or agonism potentiation; P21453; S1P1 CRE-bla cells, forskolin, beta-lactamase FRET, potentiator mode; S1P1 agonist co-added at EC20, 2 nM; 100% = saturating reference agonist, 0% = basal; activation, % at 9.5 µM; 56,000 compounds, 0.57% hits; AID 449;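 active = activation above a cutoff set at the mean activation of all tested compounds plus 3 SD, cut at about 54% in these data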;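 note: forskolin at 4 µM as EC80 and the EC20 agonist is SEW2871; 100% = SEW2871 at its EC100 plus forskolin at EC80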
5HT1E antag – antagonists of human 5-HT1E serotonin receptor. P28566. CHO 5-HT1E Ga15 NFAT-bla reporter, FRET, antagonist. inhibition, % at 6 µM. 65,000 compounds, 0.99% hits. AID 571;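 active = inhibition above a set limit, the mean inhibition across every tested compound plus 3 SD, cut at about 29% in these data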;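 note: signal is the 460 over 535 nm emission ratio of beta-lactamase substrate; 0% = agonist plus DMSO wells and 100% = wells without agonist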
5HT1a antag – blocks the human serotonin 5-HT1a receptor; CHO 5-HT1a Ga15 NFAT-bla reporter, antagonist mode; inhibition, % at 10 µM; 62,000 compounds, 0.68% hits; AID 612;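 active = inhibition above the mean of all tested compounds plus 3 SD, cut at about 43% in these data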;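 note: receptor stimulated by 5-CT agonist at 100 nM near EC80; beta-lactamase reporter measured by ratiometric fluorescence of a cleavable substrate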
Active calls of the source: *; / = not tested or not shown.

SMILES	HTR1A agonist	5HT1E ag	S1P3 agonist	S1P1 ag-PAM	5HT1E antag	5HT1a antag
Fc1cccc(-c2cc3nc4c(c(N5CCC6(CC5)OCCO6)n3n2)CCCC4)c1	-1	-1	/	/	17	-3
COc1ccc(CCN2C(=O)c3[nH]nc(-c4ccccc4O)c3C2c2ccccc2)cc1OC (configuration not stated)	1	1	-1	-2	6	35
Cc1ccc(-c2nnn(CC(=O)N(Cc3cccs3)C(C(=O)NC3CCCC3)c3ccco3)n2)o1 (configuration not stated)	2	1	-1	25	17	17
Cc1c(C(=O)OC2CCCC2)[nH]c2c1C(=O)CC(c1ccco1)C2 (configuration not stated)	0	-1	-1	34	85*	62*
COc1ccccc1Oc1ccc2c(c1)C(=O)N(c1cccc(O)c1)C2=O	-1	1	-2	94*	2	13
COc1ccc(-c2nc(-c3ccccc3OC)no2)cc1OC	-1	0	0	83*	8	13
COc1cc(CNc2ccc(N3CCOCC3)c(C(=O)O)c2)ccc1OCC(N)=O	-2	34*	0	-6	-1	-1
O=c1c2ccccc2nc(SCc2cn3ccsc3n2)n1-c1ccccc1F	10	0	-1	18	43*	12
N#Cc1c(N)n(CCOC(=O)c2cccc(Br)c2)c2nc3ccccc3nc12	31*	5	2	-90	6	/
Cc1c2c(n3c(nc4ccccc43)c1C#N)N(Cc1cccnc1)CC2	4	0	-1	5	-1	-6
CS(=O)(=O)N1CCC(C(=O)Nc2ccccc2Sc2ccccc2)CC1	0	0	0	9	2	12
Cc1ccccc1Cn1cc(NC(=O)c2noc3c2CC(C(C)(C)C)CC3)cn1 (configuration not stated)	26*	2	-1	-5	-3	6
CCC(=O)N1CCN(c2ccc(Cl)cc2NC(=O)c2ccc(Br)o2)CC1	1	0	-1	1	13	27
CCOC(=O)N1CCC(NC(=O)C2CCCN(Cc3nc(-c4cccc(Cl)c4)oc3C)C2)CC1 (configuration not stated)	2	1	-2	103*	12	25
CCN1CCN(C(c2ccccc2F)c2nnnn2Cc2ccc3c(c2)OCO3)CC1 (configuration not stated)	-2	1	0	-22	-6	-2
COc1ccc(C(c2nnnn2Cc2ccccc2)N2CCN(c3ccccc3)CC2)cc1 (configuration not stated)	1	0	-1	-4	3	36
CCN(CC)S(=O)(=O)c1ccc(NC(=O)Cn2cnc3ccccc3c2=O)cc1	2	1	-1	-14	-13	-15
FC(F)(F)c1ccc(N2CCN(c3cc(-c4ccccc4)nc4ncnn34)CC2)nc1	0	0	-1	108*	4	-17
CCCSc1nc(N)c(C#N)c(-c2ccc(C)cc2)c1C#N	1	0	-1	8	1	-23
CCOc1ccccc1N1CCN(C(=O)c2ccncc2)CC1	0	2	-1	6	2	-1
Cc1oc(-c2ccc(Cl)cc2)nc1CN1CCC(C(=O)N2CCc3ccccc3C2)CC1	32*	1	-2	3	-2	-15
CCn1c(SCC(=O)O)nnc1-c1cc2c(C)nn(-c3ccccc3)c2s1	0	0	0	1	-2	6
Cc1cc(C#N)c(C)n1-c1cc(C(F)(F)F)ccc1N1CCOCC1	3	-1	1	0	12	43*
Nn1c(SCC(=O)NCc2ccccc2)nnc1C1CC1	0	1	0	-22	-12	-6
C/C=C/COC(=O)c1[nH]c2c(c1C)C(=O)CC(c1ccco1)C2 (configuration not stated)	-3	0	-2	1	78*	64*
SMILES	HTR1A agonist	5HT1E ag	S1P3 agonist	S1P1 ag-PAM	5HT1E antag	5HT1a antag
Cc1ccc2[nH]c(=O)c(N3CCOCC3)c(-c3ccccc3)c2c1	4	0	0	/	11	52*
COc1cccc(OCC(=O)Nc2c(C(=O)Nc3ccc(OC)cc3OC)oc3ccccc23)c1	-1	0	0	-28	-12	-62
O=C(CCCC(=O)N(CC(=O)NC1CCCCC1)CC1CCCO1)Nc1ccccn1 (configuration not stated)	-2	-1	-1	1	2	2
Cc1ccnc(NC(=O)CCCOc2cc(=O)n(C)c3ccccc23)c1	0	-1	-1	-25	20	66*
c1ccc(CNc2ncnc3c2cnn3-c2ccccc2)cc1	2	0	0	6	29*	7
CC(=O)Nc1ccc(NC(=O)CN(c2ccccc2Cl)S(C)(=O)=O)cc1	-3	-1	-1	-14	1	-11
Cc1cccc2[nH]c(-c3ccc(NC(=O)c4ccco4)cc3)nc12	-2	0	0	-5	15	18
OCC#CCSc1nnc(-c2ccccc2Br)o1	-1	0	0	-15	-13	-8
O=C(O)c1ccccc1C(=O)N1CCN(c2cccc(Cl)c2)CC1	4	45*	0	12	1	21
CC1CCN(S(=O)(=O)c2ccc3c(c2)c(=O)c(C(=O)N2CCCCC2)cn3C)CC1	-1	0	-1	7	-19	-14
O=C(OCn1nnc2ccccc2c1=O)c1ccc2ccccc2n1	7	-1	1	-5	-7	8
COc1cccc(NC(=O)N2CCN(c3cccc(C)c3)C(C)C2)c1 (configuration not stated)	-2	0	0	7	3	15
O=C(CN1CCN(c2ccc(Cl)cc2)CC1)c1ccc2c(c1)OCO2	-3	15*	-1	-84	15	5
CCN(CC)S(=O)(=O)c1ccc(/C(O)=C(\C#N)c2nc3ccccc3n2C)cc1	15	0	0	11	39*	-23
Cc1nn(-c2ccc(F)cc2)c2nc(N)c(C#N)c(-c3cccs3)c12	3	-2	0	24	36*	29
COc1ccc(-c2noc(-c3cc(C)cc(C)c3)n2)cc1OC	-2	0	0	106*	-7	6
COCCn1c(SCc2ccc(C(=O)OC)o2)nc2ccccc2c1=O	-1	-1	0	-9	21	24
Cc1cccc(N2CCN(C(=O)c3ccc(N4CCCC4=O)cc3)CC2)c1C	1	1	0	29	-1	11
Cn1cnnc1SCC(=O)NC(=O)NC1CCCC1	-3	0	1	-5	-7	-5
